Source: ChEMBL document CHEMBL1130090, “Antitumor agents. 174. 2',3',4',5,6,7-Substituted 2-phenyl-1,8-naphthyridin-4-ones: their synthesis, cytotoxicity, and inhibition of tubulin polymerization” (J Med Chem, 1997)

The molecules below were run on 786-0 (assay: Concentration which reduced cell growth to 50 % of level against 786-0 renal cancer line). Conditions: Homo sapiens.
Format: functional

Structure (SMILES)	GI50
Oc1cc(-c2ccc(Cl)cc2)nc2ncccc12	33.9 µM
COc1ccccc1-c1cc(O)c2cc(C)cnc2n1	41.7 µM
Cc1ccc2c(O)cc(-c3ccc(F)cc3)nc2n1	41.7 µM
COc1ccc(-c2cc(O)c3cccnc3n2)cc1	56.2 µM
COc1ccccc1-c1cc(O)c2ccc(C)nc2n1	> 100 µM
COc1cccc(-c2cc(=O)c3ccc(C)nc3[nH]2)c1	0.0537 µM
COc1cccc(-c2cc(O)c3cccnc3n2)c1	0.0617 µM

What follows are molecules tested on U-251 (assay: Concentration which reduced cell growth to 50 % of U251 cancer line). Conditions: Homo sapiens.
Format: functional

Structure (SMILES)	GI50
Oc1cc(-c2ccc(Cl)cc2)nc2ncccc12	39.8 µM
COc1ccccc1-c1cc(O)c2cc(C)cnc2n1	27.5 µM
Cc1ccc2c(O)cc(-c3ccc(F)cc3)nc2n1	37.2 µM
COc1ccc(-c2cc(O)c3cccnc3n2)cc1	53.7 µM
COc1ccccc1-c1cc(O)c2ccc(C)nc2n1	> 100 µM
COc1cccc(-c2cc(=O)c3ccc(C)nc3[nH]2)c1	0.0537 µM
COc1cccc(-c2cc(O)c3cccnc3n2)c1	0.055 µM

Each molecule was assayed on HL-60 (assay: Concentration which reduced cell growth to 50 % of level against HL-60 (TB) leukemia cell line). Conditions: Homo sapiens.
Format: functional

Structure (SMILES)	GI50
Oc1cc(-c2ccc(Cl)cc2)nc2ncccc12	16.6 µM
COc1ccccc1-c1cc(O)c2cc(C)cnc2n1	9.55 µM
Cc1ccc2c(O)cc(-c3ccc(F)cc3)nc2n1	14.8 µM
COc1ccc(-c2cc(O)c3cccnc3n2)cc1	12.9 µM
COc1ccccc1-c1cc(O)c2ccc(C)nc2n1	74.1 µM
COc1cccc(-c2cc(=O)c3ccc(C)nc3[nH]2)c1	0.0182 µM
COc1cccc(-c2cc(O)c3cccnc3n2)c1	0.0162 µM

What follows are molecules tested on Tumor Cell line (assay: Cytotoxic effect in human tumor cell lines, tested by the National Cancer Institute). Conditions: read-out: Average LogGI50 (converted).
Format: functional

Structure (SMILES)	GI50
COc1cc([C@@H]2c3cc4c(cc3[C@H](O)[C@H]3COC(=O)[C@H]23)OCO4)cc(OC)c1OC [PODOFILOX]	0.0288 µM
COc1cc2c(c(OC)c1OC)-c1ccc(OC)c(=O)cc1[C@@H](NC(C)=O)CC2 [COLCHICINE]	0.0575 µM
Oc1cc(-c2ccc(Cl)cc2)nc2ncccc12	38.9 µM
COc1ccccc1-c1cc(O)c2cc(C)cnc2n1	31.6 µM
Cc1ccc2c(O)cc(-c3ccc(F)cc3)nc2n1	32.4 µM
COc1ccc(-c2cc(O)c3cccnc3n2)cc1	38 µM
COc1ccccc1-c1cc(O)c2ccc(C)nc2n1	79.4 µM
COc1ccc(/C=C\c2cc(OC)c(OC)c(OC)c2)cc1O [COMBRETASTATIN A4]	0.00661 µM
COc1cccc(-c2cc(=O)c3ccc(C)nc3[nH]2)c1	0.0575 µM
COc1cccc(-c2cc(O)c3cccnc3n2)c1	0.135 µM

Each molecule was assayed on HCT-116 (assay: Concentration which reduced cell growth to 50 % of level against HCT116 colon cancer cell line). Conditions: Homo sapiens.
Format: functional

Structure (SMILES)	GI50
Oc1cc(-c2ccc(Cl)cc2)nc2ncccc12	32.4 µM
COc1ccccc1-c1cc(O)c2cc(C)cnc2n1	42.7 µM
Cc1ccc2c(O)cc(-c3ccc(F)cc3)nc2n1	33.9 µM
COc1ccc(-c2cc(O)c3cccnc3n2)cc1	17.8 µM
COc1ccccc1-c1cc(O)c2ccc(C)nc2n1	38 µM
COc1cccc(-c2cc(=O)c3ccc(C)nc3[nH]2)c1	0.0468 µM
COc1cccc(-c2cc(O)c3cccnc3n2)c1	0.0363 µM

Each molecule was assayed on SF-295 (assay: Concentration which reduced cell growth to 50 % of level against SF-295 CNS cancer line). Conditions: Homo sapiens.
Format: functional

Structure (SMILES)	GI50
Oc1cc(-c2ccc(Cl)cc2)nc2ncccc12	40.7 µM
COc1ccccc1-c1cc(O)c2cc(C)cnc2n1	30.9 µM
Cc1ccc2c(O)cc(-c3ccc(F)cc3)nc2n1	37.2 µM
COc1ccc(-c2cc(O)c3cccnc3n2)cc1	64.6 µM
COc1ccccc1-c1cc(O)c2ccc(C)nc2n1	> 100 µM
COc1cccc(-c2cc(=O)c3ccc(C)nc3[nH]2)c1	0.0302 µM
COc1cccc(-c2cc(O)c3cccnc3n2)c1	0.0525 µM

The molecules below were run against Tubulin beta chain (Bos taurus, UniProt Q6B856) (assay: Inhibition of bovine tubulin polymerization). Conditions: not given.
Tubulin beta chain, sequence (Q6B856 whole entry): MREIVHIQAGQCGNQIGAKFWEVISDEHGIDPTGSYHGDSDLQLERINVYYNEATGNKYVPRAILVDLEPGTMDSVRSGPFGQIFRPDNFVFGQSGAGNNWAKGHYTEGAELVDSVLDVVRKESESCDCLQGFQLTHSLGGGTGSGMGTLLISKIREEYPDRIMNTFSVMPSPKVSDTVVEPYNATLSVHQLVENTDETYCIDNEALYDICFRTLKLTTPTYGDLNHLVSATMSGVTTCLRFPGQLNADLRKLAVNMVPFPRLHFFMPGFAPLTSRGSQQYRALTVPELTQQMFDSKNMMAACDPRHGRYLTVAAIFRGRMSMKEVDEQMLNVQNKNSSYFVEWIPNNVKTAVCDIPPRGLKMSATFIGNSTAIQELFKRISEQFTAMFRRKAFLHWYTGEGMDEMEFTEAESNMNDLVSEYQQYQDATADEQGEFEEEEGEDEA
Format: functional

Structure (SMILES)	IC50
Cc1ccc(-c2cc(O)c3c(C)cc(C)nc3n2)cc1	9.8 µM
COc1cccc(-c2cc(O)c3cc(Br)cnc3n2)c1	1.5 µM
Cc1ccc(-c2cc(O)c3cc(C)cnc3n2)cc1	2.4 µM
COc1cccc(-c2cc(O)c3ccc(C)nc3n2)c1	0.75 µM
Cc1ccc(-c2cc(O)c3ccc(C)nc3n2)cc1	4.9 µM
Oc1cc(-c2ccc(Cl)cc2)nc2ncccc12	22 µM
COc1ccccc1-c1cc(O)c2cc(C)cnc2n1	18 µM
Cc1ccc2c(O)cc(-c3ccc(F)cc3)nc2n1	> 40 µM
COc1ccc(-c2cc(O)c3cccnc3n2)cc1	> 40 µM
COc1ccccc1-c1cc(O)c2ccc(C)nc2n1	> 40 µM
Cc1ccc(-c2cc(O)c3c(C)ccnc3n2)cc1	2.9 µM
COc1cccc(-c2cc(O)c3cccnc3n2)c1	0.96 µM

Each molecule was assayed on MDA-N (assay: Concentration which reduced cell growth to 50 % of level against MDA-N breast cancer line). Conditions: Homo sapiens.
Format: functional

Structure (SMILES)	GI50
Oc1cc(-c2ccc(Cl)cc2)nc2ncccc12	8.32 µM
COc1ccccc1-c1cc(O)c2cc(C)cnc2n1	4.47 µM
Cc1ccc2c(O)cc(-c3ccc(F)cc3)nc2n1	11.7 µM
COc1ccc(-c2cc(O)c3cccnc3n2)cc1	20.9 µM
COc1ccccc1-c1cc(O)c2ccc(C)nc2n1	20 µM
COc1cccc(-c2cc(=O)c3ccc(C)nc3[nH]2)c1	0.011 µM
COc1cccc(-c2cc(O)c3cccnc3n2)c1	< 0.01 µM

Each molecule was assayed against Tubulin alpha chain (Sus scrofa) (UniProt P02550) (assay: Inhibition of colchicine binding and evaluated only when polymerization IC50 <=1 uM). Conditions: not given.
Tubulin alpha chain (Sus scrofa), sequence (P02550 whole entry, looked up): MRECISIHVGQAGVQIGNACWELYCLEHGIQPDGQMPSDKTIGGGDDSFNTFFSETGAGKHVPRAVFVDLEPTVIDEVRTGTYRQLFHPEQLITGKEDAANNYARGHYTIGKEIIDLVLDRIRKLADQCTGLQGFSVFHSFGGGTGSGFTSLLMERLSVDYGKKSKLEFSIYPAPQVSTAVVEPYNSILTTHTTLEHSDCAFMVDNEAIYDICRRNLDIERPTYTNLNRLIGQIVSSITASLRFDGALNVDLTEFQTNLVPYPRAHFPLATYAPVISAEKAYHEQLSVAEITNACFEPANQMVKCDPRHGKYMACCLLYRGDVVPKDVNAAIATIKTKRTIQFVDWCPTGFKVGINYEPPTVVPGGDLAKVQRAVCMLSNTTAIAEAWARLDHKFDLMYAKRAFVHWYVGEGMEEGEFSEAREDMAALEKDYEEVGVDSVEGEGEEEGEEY
Format: functional
Procedure, shortened: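 Electrophoretically homogeneous bovine brain tubulin (1.0 µM) incubated 20 min at 37 °C with 5.0 µM [3H]colchicine and 5.0 µM inhibitor in 1.0 M monosodium glutamate (pH 6.6), 1 mM MgCl2, 0.1 mM GTP, 5% (v/v) DMSO. Mixtures filtered through two stacked DEAE-cellulose filters and washed with water. Bound radioactivity counted by liquid scintillation.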

Structure (SMILES)	inhibition
COc1cc([C@@H]2c3cc4c(cc3[C@H](O)[C@H]3COC(=O)[C@H]23)OCO4)cc(OC)c1OC [PODOFILOX]	76%
COc1cccc(-c2cc(=O)c3ccc(C)nc3[nH]2)c1	29%
COc1cccc(-c2cc(O)c3cccnc3n2)c1	27%

The molecules below were run on SK-MEL-5 (assay: Concentration which reduced cell growth to 50 % of level against SK-MEL-5 melanoma cell line). Conditions: Homo sapiens.
Format: functional

Structure (SMILES)	GI50
Oc1cc(-c2ccc(Cl)cc2)nc2ncccc12	28.8 µM
COc1ccccc1-c1cc(O)c2cc(C)cnc2n1	20.4 µM
Cc1ccc2c(O)cc(-c3ccc(F)cc3)nc2n1	31.6 µM
COc1ccc(-c2cc(O)c3cccnc3n2)cc1	34.7 µM
COc1ccccc1-c1cc(O)c2ccc(C)nc2n1	51.3 µM
COc1cccc(-c2cc(=O)c3ccc(C)nc3[nH]2)c1	0.0339 µM
COc1cccc(-c2cc(O)c3cccnc3n2)c1	0.0537 µM

What follows are molecules tested on NCI-H460 (assay: Concentration which reduced cell growth to 50 % of level against NCI-H460 non -small-cell lung cancer cell line). Conditions: Homo sapiens.
Format: functional

Structure (SMILES)	GI50
Oc1cc(-c2ccc(Cl)cc2)nc2ncccc12	38 µM
COc1ccccc1-c1cc(O)c2cc(C)cnc2n1	32.4 µM
Cc1ccc2c(O)cc(-c3ccc(F)cc3)nc2n1	33.9 µM
COc1ccc(-c2cc(O)c3cccnc3n2)cc1	26.3 µM
COc1ccccc1-c1cc(O)c2ccc(C)nc2n1	97.7 µM
COc1cccc(-c2cc(=O)c3ccc(C)nc3[nH]2)c1	0.0437 µM
COc1cccc(-c2cc(O)c3cccnc3n2)c1	0.0912 µM

These molecules were tested on PC-3 (assay: Concentration which reduced cell growth to 50 % of level against PC-3 prostate cancer line). Conditions: Homo sapiens.
Format: functional

Structure (SMILES)	GI50
Oc1cc(-c2ccc(Cl)cc2)nc2ncccc12	47.9 µM
COc1ccccc1-c1cc(O)c2cc(C)cnc2n1	26.9 µM
Cc1ccc2c(O)cc(-c3ccc(F)cc3)nc2n1	20.9 µM
COc1ccc(-c2cc(O)c3cccnc3n2)cc1	31.6 µM
COc1ccccc1-c1cc(O)c2ccc(C)nc2n1	> 100 µM
COc1cccc(-c2cc(=O)c3ccc(C)nc3[nH]2)c1	0.0331 µM
COc1cccc(-c2cc(O)c3cccnc3n2)c1	0.0933 µM

The molecules below were run on MDA-MB-435 (assay: Concentration which reduced cell growth to 50 % of level against MDA-MB-435 breast cancer line). Conditions: Homo sapiens.
Format: functional

Structure (SMILES)	GI50
Oc1cc(-c2ccc(Cl)cc2)nc2ncccc12	5.89 µM
COc1ccccc1-c1cc(O)c2cc(C)cnc2n1	3.02 µM
Cc1ccc2c(O)cc(-c3ccc(F)cc3)nc2n1	5.89 µM
COc1ccc(-c2cc(O)c3cccnc3n2)cc1	20 µM
COc1ccccc1-c1cc(O)c2ccc(C)nc2n1	21.9 µM
COc1cccc(-c2cc(=O)c3ccc(C)nc3[nH]2)c1	< 0.01 µM
COc1cccc(-c2cc(O)c3cccnc3n2)c1	< 0.01 µM

What follows are molecules tested on OVCAR-3 (assay: Concentration which reduced cell growth to 50 % of level against OVCAR-3 ovarian cancer line). Conditions: Homo sapiens.
Format: functional

Structure (SMILES)	GI50
Oc1cc(-c2ccc(Cl)cc2)nc2ncccc12	23.4 µM
COc1ccccc1-c1cc(O)c2cc(C)cnc2n1	19.5 µM
Cc1ccc2c(O)cc(-c3ccc(F)cc3)nc2n1	32.4 µM
COc1ccc(-c2cc(O)c3cccnc3n2)cc1	30.2 µM
COc1ccccc1-c1cc(O)c2ccc(C)nc2n1	> 100 µM
COc1cccc(-c2cc(=O)c3ccc(C)nc3[nH]2)c1	0.0224 µM
COc1cccc(-c2cc(O)c3cccnc3n2)c1	0.055 µM
